Tests used:
Acetylcholinesterase [1] = target: T1, Acetylcholinesterase (Homo sapiens, UniProt P22303); assay: In vitro inhibitory concentration against purified Acetylcholinesterase of human erythrocytes; value ranges from 0.12-0.41
[2] = target: T2, Amine oxidase [flavin-containing] A (Rattus norvegicus, UniProt P21396); assay: In vitro inhibitory concentration against Monoamine oxidase A of rat brain homogenates; value ranges from 9-52; format: tissue-based
T2 sequence (P21396 whole entry): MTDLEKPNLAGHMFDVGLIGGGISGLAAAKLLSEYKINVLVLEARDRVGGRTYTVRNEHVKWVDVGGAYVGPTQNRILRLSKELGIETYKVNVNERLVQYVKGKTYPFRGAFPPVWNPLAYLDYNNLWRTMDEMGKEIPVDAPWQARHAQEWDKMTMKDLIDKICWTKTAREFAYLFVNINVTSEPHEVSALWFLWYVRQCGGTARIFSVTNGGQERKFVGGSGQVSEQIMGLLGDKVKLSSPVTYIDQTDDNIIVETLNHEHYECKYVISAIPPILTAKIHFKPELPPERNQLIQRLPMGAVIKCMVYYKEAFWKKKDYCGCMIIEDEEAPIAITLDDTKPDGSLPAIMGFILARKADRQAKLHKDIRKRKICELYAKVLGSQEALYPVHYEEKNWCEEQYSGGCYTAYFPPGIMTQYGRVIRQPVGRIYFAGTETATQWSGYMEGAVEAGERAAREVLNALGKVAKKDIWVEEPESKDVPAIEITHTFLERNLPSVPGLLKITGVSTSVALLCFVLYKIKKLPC

[3] = target: T3, Amine oxidase [flavin-containing] B (Rattus norvegicus, UniProt P19643); assay: In vitro inhibitory concentration against Monoamine oxidase B of rat brain homogenates; format: tissue-based
T3 sequence (P19643 whole entry): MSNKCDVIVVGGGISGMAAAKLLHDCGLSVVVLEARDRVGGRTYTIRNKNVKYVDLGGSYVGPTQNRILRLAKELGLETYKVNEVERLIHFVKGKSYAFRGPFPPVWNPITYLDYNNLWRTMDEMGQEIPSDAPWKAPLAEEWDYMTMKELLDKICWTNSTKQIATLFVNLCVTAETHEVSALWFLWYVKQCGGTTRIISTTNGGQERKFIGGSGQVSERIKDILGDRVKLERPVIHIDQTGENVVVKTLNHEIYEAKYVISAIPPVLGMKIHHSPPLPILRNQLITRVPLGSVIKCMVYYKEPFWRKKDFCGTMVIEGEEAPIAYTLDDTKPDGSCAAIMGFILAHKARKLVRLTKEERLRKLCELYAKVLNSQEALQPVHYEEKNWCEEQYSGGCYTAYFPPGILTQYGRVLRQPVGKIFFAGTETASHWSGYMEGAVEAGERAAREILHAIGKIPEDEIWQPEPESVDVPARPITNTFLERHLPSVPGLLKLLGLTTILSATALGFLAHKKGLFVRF

[4] = Bimolecular rate constant for carbamoylation of ACHE; format: ADME
Method in brief: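 Human erythrocyte AChE preincubated with inhibitor at 37 °C in 0.1 M phosphate buffer, pH 7.4, under Ellman conditions with 200 µM […]. Pseudo-first-order rate constants (k_obs) for progressive inhibition were obtained at 4-5 inhibitor concentrations. The apparent bimolecular carbamylation constant k_i was calculated from these.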

[5] = Pseudo-first order rate constant for carbamoylation of ACHE at 10 (uM) concentration; format: ADME
Method in brief: (§1)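 Human erythrocyte AChE, Ellman method with 200 µM […] substrate, 0.1 M phosphate buffer pH 7.4, 37 °C. Progressive inhibition followed at 4–5 inhibitor concentrations. Pseudo-first-order carbamylation rate constants k_obs (min⁻¹) derived as per Bar-On et al. and reported ±SEM. Apparent bimolecular rate constant k_i calculated from these.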

Acetylcholinesterase [6] = target: T1, Acetylcholinesterase; assay: In vitro inhibitory concentration against purified Acetylcholinesterase of human erythrocytes; value ranges from 2.36-4.22
Butyrylcholinesterase [7] = target: T4, Butyrylcholinesterase (Equus caballus, UniProt Q9N1N9); assay: In vitro inhibitory concentration against Butyrylcholinesterase of horse serum; value ranges from 0.64-0.89
[8] = target: T2, Amine oxidase [flavin-containing] A; assay: In vitro inhibitory concentration against Monoamine oxidase A of rat brain homogenates; value ranges from 8-43; format: tissue-based
[9] = Pseudo-first order rate constant for carbamoylation of ACHE at 20 (uM) concentration; format: ADME; method in brief: as §1
[10] = target: T3, Amine oxidase [flavin-containing] B; assay: In vitro inhibitory concentration against Monoamine oxidase B of rat brain homogenates; value ranges from 0.8-2.9; format: tissue-based
[11] = Pseudo-first order rate constant for carbamoylation of ACHE at 2.5(uM) concentration; format: ADME; method in brief: as §1
[12] = Pseudo-first order rate constant for carbamoylation of ACHE at 40 (uM) concentration; format: ADME; method in brief: as §1
[13] = Pseudo-first order rate constant for carbamoylation of ACHE at 50 (uM) concentration; format: ADME
Method in brief: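 Human erythrocyte AChE, same Ellman conditions: 200 µM […], 60 min preincubation at 37 °C, 0.1 M phosphate pH 7.4. Progressive inhibition followed at 4-5 inhibitor concentrations. Pseudo-first-order k_obs (min⁻¹) derived per concentration; apparent bimolecular carbamylation constant k_i calculated from these.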

[14] = Pseudo-first order rate constant for carbamoylation of ACHE at 5 (uM) concentration; format: ADME; method in brief: as §1
Acetylcholinesterase [15] = target: T1, Acetylcholinesterase; assay: In vitro inhibitory concentration against purified Acetylcholinesterase of human erythrocytes; value ranges from 0.44-0.49
Acetylcholinesterase [16] = target: T1, Acetylcholinesterase; assay: In vitro inhibitory concentration against purified Acetylcholinesterase of human erythrocytes; value ranges from 252-806
Butyrylcholinesterase [17] = target: T4, Butyrylcholinesterase; assay: In vitro inhibitory concentration against Butyrylcholinesterase of horse serum; value ranges from 10.7-43.7
Method in brief: (§2)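 Ellman assay followed, with 200 µM butyrylthiocholine as substrate. Runs were in triplicate with four-point dose-response curves. IC50 and fiducial limits came from log concentration versus % inhibition.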

Acetylcholinesterase [18] = target: T1, Acetylcholinesterase
Butyrylcholinesterase [19] = target: T4, Butyrylcholinesterase; assay: In vitro inhibitory concentration against Butyrylcholinesterase of horse serum; value ranges from 0.70-0.92; method in brief: as §2
Acetylcholinesterase [20] = target: T1, Acetylcholinesterase; remark: listed apart in the source
Butyrylcholinesterase [21] = target: T4, Butyrylcholinesterase; assay: In vitro inhibitory concentration against Butyrylcholinesterase of horse serum; value ranges from 7.65-13.2; method in brief: as §2
Acetylcholinesterase [22] = target: T1, Acetylcholinesterase; assay: In vitro inhibitory concentration against purified Acetylcholinesterase of human erythrocytes; value ranges from […]-[…]
[23] = target: T2, Amine oxidase [flavin-containing] A; assay: In vitro inhibitory concentration against Monoamine oxidase A of rat brain homogenates 47-101; format: tissue-based
[24] = target: T2, Amine oxidase [flavin-containing] A; assay: In vitro inhibitory concentration against Monoamine oxidase A of rat brain homogenates; value ranges from 5.6-11.1; format: tissue-based
Acetylcholinesterase [25] = target: T1, Acetylcholinesterase; assay: In vitro inhibitory concentration against purified Acetylcholinesterase of human erythrocytes; value ranges from 0.025-0.027
Butyrylcholinesterase [26] = target: T4, Butyrylcholinesterase; assay: In vitro inhibitory concentration against Butyrylcholinesterase of horse serum; value ranges from 0.038-0.064; method in brief: as §2
[27] = target: T2, Amine oxidase [flavin-containing] A; assay: In vitro inhibitory concentration against Monoamine oxidase A of rat brain homogenates; value ranges from 5.6-19.6; format: tissue-based
Acetylcholinesterase [28] = target: T1, Acetylcholinesterase; assay: In vitro inhibitory concentration against purified Acetylcholinesterase of human erythrocytes; value ranges from 0.012-0.014
[29] = target: T2, Amine oxidase [flavin-containing] A; assay: biochemical; format: tissue-based, Brain
Acetylcholinesterase [30] = target: T1, Acetylcholinesterase; assay: In vitro inhibitory concentration against purified Acetylcholinesterase of human erythrocytes; value ranges from 8.99-49.4
Butyrylcholinesterase [31] = target: T4, Butyrylcholinesterase; assay: In vitro inhibitory concentration against Butyrylcholinesterase of horse serum; value ranges from 0.76-4.2; method in brief: as §2
[32] = target: T3, Amine oxidase [flavin-containing] B; assay: In vitro inhibitory concentration against Monoamine oxidase B of rat brain homogenates; value ranges from 80.-92
Acetylcholinesterase [33] = target: T1, Acetylcholinesterase; remark: listed apart in the source
[34] = target: T2, Amine oxidase [flavin-containing] A; assay: In vitro inhibitory concentration against Monoamine oxidase A of rat brain homogenates; value ranges from 0.22-0.29; format: tissue-based
Butyrylcholinesterase [35] = target: T4, Butyrylcholinesterase; assay: In vitro inhibitory concentration against Butyrylcholinesterase of horse serum; value ranges from 0.34-1.03; method in brief: as §2
[36] = target: T2, Amine oxidase [flavin-containing] A; assay: In vitro inhibitory concentration against Monoamine oxidase A of rat brain homogenates; value ranges from 30-230; format: tissue-based

T4 sequence (Q9N1N9 whole entry): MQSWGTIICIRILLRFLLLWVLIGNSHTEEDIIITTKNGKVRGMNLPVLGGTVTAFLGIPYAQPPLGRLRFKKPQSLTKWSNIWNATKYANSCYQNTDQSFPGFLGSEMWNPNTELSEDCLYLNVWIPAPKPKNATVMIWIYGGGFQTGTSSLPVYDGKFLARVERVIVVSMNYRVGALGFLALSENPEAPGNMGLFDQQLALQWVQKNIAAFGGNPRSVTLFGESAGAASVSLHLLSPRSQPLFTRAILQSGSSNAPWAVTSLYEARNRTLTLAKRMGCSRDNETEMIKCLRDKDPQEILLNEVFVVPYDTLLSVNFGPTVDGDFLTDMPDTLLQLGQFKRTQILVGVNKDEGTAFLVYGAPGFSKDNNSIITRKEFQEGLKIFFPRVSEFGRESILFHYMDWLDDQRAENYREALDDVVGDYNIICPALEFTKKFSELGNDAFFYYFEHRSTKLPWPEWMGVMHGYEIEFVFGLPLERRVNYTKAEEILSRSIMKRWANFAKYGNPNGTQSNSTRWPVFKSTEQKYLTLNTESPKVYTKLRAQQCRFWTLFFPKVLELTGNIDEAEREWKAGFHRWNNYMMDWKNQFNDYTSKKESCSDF
T1 sequence (P22303 whole entry): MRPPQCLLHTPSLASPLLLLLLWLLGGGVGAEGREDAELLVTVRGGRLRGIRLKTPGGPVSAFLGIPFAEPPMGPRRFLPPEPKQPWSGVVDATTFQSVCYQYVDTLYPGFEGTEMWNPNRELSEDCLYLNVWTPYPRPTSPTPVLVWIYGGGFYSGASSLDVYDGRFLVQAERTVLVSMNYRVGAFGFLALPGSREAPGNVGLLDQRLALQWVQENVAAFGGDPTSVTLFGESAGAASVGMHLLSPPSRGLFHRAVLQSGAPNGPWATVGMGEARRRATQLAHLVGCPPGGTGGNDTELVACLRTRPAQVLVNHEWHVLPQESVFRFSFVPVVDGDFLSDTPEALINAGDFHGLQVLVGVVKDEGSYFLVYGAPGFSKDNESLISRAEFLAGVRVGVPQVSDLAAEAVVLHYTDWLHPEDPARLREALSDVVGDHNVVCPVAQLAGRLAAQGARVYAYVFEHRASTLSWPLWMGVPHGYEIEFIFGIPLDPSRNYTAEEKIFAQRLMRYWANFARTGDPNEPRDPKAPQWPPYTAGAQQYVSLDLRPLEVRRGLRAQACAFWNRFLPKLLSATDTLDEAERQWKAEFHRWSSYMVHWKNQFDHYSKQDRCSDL

SMILES: CNCCc1cccc(OC(=O)N(C)C)c1
- IC50 (Acetylcholinesterase [1]): 0.28 µM
- IC50 [2]: 22 µM
- IC50 [3]: > 1000 µM

SMILES: C#CCN(C)C(C)Cc1cccc(OC(=O)N(C)CCCCCC)c1 (stereo not given)
- Bimolecular carbamoylation rate constant (ki) [4]: 17.25 M⁻¹ s⁻¹
- K obs [5]: 23 min⁻¹
- IC50 (Acetylcholinesterase [6]): 3.06 µM
- IC50 (Butyrylcholinesterase [7]): 0.72 µM
- IC50 [8]: 20 µM
- K obs [9]: 30 min⁻¹
- IC50 [10]: 1.5 µM
- K obs [11]: 14 min⁻¹
- K obs [12]: 55 min⁻¹
- K obs [13]: 63 min⁻¹
- K obs [14]: 15 min⁻¹

SMILES: CN(C)C(=O)Oc1cccc2c1C(N)CC2 (stereo not given)
- IC50 (Acetylcholinesterase [15]): 0.46 µM

SMILES: C#CCN(C)C1CCc2cccc(OC(=O)N(C)CC)c21 (stereo not given)
- IC50 (Acetylcholinesterase [16]): 439 µM
- IC50 (Butyrylcholinesterase [17]): 20 µM

SMILES: C#CCN(C)C1CCc2c(OC(=O)N(C)CC)cccc21 (stereo not given)
- IC50 (Acetylcholinesterase [18]): 14.9 µM
- IC50 (Butyrylcholinesterase [19]): 0.79 µM

SMILES: CCN(C)C(=O)Oc1cccc2c1C(N)CC2 (stereo not given)
- IC50 (Acetylcholinesterase [20]): 10.5 µM
- IC50 [3]: > 1000 µM

SMILES: COc1ccc(N(C)C(=O)Oc2ccc3c(c2)C(N)CC3)cc1 (stereo not given)
- IC50 (Butyrylcholinesterase [21]): 9.91 µM
- IC50 (Acetylcholinesterase [22]): 0.3 µM

SMILES: C#CCNC1CCc2ccc(OC(=O)NCCC)cc21 (stereo not given)
- IC50 [23]: 69 µM

SMILES: CCN(C)C(=O)Oc1cccc2c1CCC2N (stereo not given)
- IC50 [24]: 7.9 µM
- IC50 (Acetylcholinesterase [25]): 0.026 µM
- IC50 (Butyrylcholinesterase [26]): 0.054 µM
- IC50 [3]: > 1000 µM

SMILES: CN(C)C(=O)Oc1cccc2c1CCC2N(C)C (stereo not given)
- IC50 [27]: 10 µM
- IC50 (Acetylcholinesterase [28]): 0.013 µM
- IC50 [3]: > 1000 µM

SMILES: CCN(C)C(=O)Oc1ccc2c(c1)C(N)CC2 (stereo not given)
- IC50 [29]: 12.9 µM
- IC50 (Acetylcholinesterase [30]): 19 µM
- IC50 [3]: > 1000 µM
- IC50 (Butyrylcholinesterase [31]): 1.9 µM

SMILES: C#CCNC1CCc2c(OC(=O)N(C)C)cccc21 (stereo not given)
- IC50 [32]: 86 µM
- IC50 (Acetylcholinesterase [33]): 0.053 µM
- IC50 [34]: 0.26 µM

SMILES: CN(C)C(=O)Oc1ccc2c(c1)C(N)CC2 (stereo not given)
- IC50 (Butyrylcholinesterase [35]): 0.63 µM
- IC50 [36]: 80 µM

Source: ChEMBL document CHEMBL1135657, “Novel dual inhibitors of AChE and MAO derived from hydroxy aminoindan and phenethylamine as potential treatment for Alzheimer's disease” (J Med Chem, 2002)
